Experimental findings from ChEMBL document CHEMBL4477209, “Indole-2-carboxamide-based MmpL3 Inhibitors Show Exceptional Antitubercular Activity in an Animal Model of Tuberculosis Infection” (J Med Chem, 2016) are described below.

≈ marks a conversion by molar mass, not a printed value. Calls of active or inactive are those of the source. The calls are words filed in the database; no cut-off is given here.

The target in data set [1] is T1, Aryl hydrocarbon receptor (Homo sapiens, UniProt P35869).
T1 sequence (P35869 whole entry): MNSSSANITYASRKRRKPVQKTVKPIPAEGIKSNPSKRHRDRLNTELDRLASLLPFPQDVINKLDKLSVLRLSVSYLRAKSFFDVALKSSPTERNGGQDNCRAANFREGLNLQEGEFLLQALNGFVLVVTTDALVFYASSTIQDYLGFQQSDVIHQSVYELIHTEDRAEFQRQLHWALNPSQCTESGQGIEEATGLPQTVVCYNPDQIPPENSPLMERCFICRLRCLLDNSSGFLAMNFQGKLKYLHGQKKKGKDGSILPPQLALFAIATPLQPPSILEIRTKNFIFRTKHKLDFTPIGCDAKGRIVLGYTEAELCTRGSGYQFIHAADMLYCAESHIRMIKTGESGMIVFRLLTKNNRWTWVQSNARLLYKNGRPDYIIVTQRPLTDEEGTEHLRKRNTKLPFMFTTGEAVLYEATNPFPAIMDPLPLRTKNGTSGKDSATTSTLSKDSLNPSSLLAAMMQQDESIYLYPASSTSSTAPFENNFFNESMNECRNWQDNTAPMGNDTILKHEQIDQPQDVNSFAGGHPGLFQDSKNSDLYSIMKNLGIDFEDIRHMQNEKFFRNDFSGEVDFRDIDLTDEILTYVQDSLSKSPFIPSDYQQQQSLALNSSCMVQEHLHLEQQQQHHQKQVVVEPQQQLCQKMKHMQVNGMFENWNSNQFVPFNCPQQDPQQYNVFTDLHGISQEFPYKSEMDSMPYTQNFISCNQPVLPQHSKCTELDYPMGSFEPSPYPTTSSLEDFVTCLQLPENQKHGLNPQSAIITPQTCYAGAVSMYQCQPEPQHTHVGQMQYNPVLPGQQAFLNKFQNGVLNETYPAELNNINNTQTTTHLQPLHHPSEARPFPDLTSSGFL
The experiment in a line: Transactivation of AhR (unknown origin) assessed as upregulation of CYP1A2. The class given is ADME. The method in brief:
(§1)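 Nuclear receptor reporter-gene induction assay, with reporters coupled to PXR, CAR or AhR. Compound was tested at 0.1–1, 3 and 8 μg/mL. Positive controls were rifampin for PXR, CITCO for CAR and 3-methylcholanthrene for AhR.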

Data set [2] has as its target T2, Nuclear receptor subfamily 1 group I member 3 (Homo sapiens, UniProt Q14994).
T2 sequence (Q14994 whole entry): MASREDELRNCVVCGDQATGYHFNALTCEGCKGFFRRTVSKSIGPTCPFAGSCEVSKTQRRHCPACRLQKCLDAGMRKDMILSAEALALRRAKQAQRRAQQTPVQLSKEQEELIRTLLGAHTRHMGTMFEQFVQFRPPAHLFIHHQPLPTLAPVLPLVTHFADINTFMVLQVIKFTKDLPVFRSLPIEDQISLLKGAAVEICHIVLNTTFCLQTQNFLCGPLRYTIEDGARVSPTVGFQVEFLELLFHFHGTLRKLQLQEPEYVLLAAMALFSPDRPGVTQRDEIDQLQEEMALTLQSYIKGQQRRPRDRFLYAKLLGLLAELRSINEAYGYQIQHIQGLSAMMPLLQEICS
Kind of data set: Transactivation of CAR (unknown origin) assessed as upregulation of CYP2B6. The format is ADME. The method in brief: as §1

For data set [3], the system named is Mycobacterium tuberculosis H37Rv. Kind of data set: Inhibition of MmpL3 in clinical isolates of drug sensitive Mycobacterium tuberculosis H37Rv after 7 to 14 days by alamar blue assay.
Data set [4] deals with Mycobacterium tuberculosis. The experiment in a line: Antimycobacterial activity against Mycobacterium tuberculosis H37Rv grown on serum isolated from 10 mg/kg, po treated BALB/c mouse for 30 to 120 mins assessed as reduction in bacterial growth followed by bacterial addition incubated for 7 days by alamar blue reagent based serum inhibition titration assay. The format is functional, organism-based. A digest of the protocol: (§2)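 Six-week-old female BALB/c mice (20 g) given one oral dose as suspension in 0.5% CMC in water; isoniazid 10 mg/kg as positive control, vehicle as negative. Serum collected at 30, 60 and 120 min, pooled from three mice per time point, 2-fold serially diluted. 10^4 CFU H37Rv added per well, 7 days at 37 °C. alamarBlue added for 16−18 h, fluorescence read at Ex544/Em590 and plotted against serum titration.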

A short description of data set [5]: Oral bioavailability in BALB/c mouse at 10 mg/kg administered for 30 to 120 mins followed by Mycobacterium tuberculosis H37Rv addition to compound treated serum incubated for 7 days by alamar blue reagent based serum inhibition titration assay. The format is ADME, organism-based. The note with it: in vivo. A digest of the protocol: as §2
The nature of data set [6]: Mutagenicity in Salmonella typhimurium TA98 assessed as increase in ratio of revertant colonies in presence of S9 liver fraction relative to control. The format is toxicity, subcellular. The note with it: salmonella enterica subsp. enterica serovar typhimurium.

On to `Cc1ccc2cc3c(ccc4ccccc43)c3c2c1CC3` [3-METHYLCHOLANTHRENE], for which the result in data set [1] was Active. `Clc1ccc(-c2nc3sccn3c2/C=N/OCc2ccc(Cl)c(Cl)c2)cc1`: the result in data set [2] was Active. `NNC(=O)c1ccncc1` [ISONIAZID] registered an MIC90 in data set [3] of 0.29 µM (≈ 0.0398 µg/mL). Besides, the outcome in data set [4] was Active. Moreover, the Drug uptake entry in data set [5] is “Active”. `Nc1ccc2cc3ccccc3cc2c1` [2-AMINOANTHRACENE]: the “fold change (FC)” value in data set [6] is on record as 173.
